Measurements: publication PMC11339821 (ACS Omega, 2024)
Values joined by “and” are separate entries in the source; they are usually repeats but may differ in a detail not shown here. Equal entries are not always repeated.

Columns and labels:
Type in all cases: in vivo, Swiss albino mice
NO levels = assay: NO; conditions: hippocampus tissue homogenate
Method in brief: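 Hippocampus came from mice dosed intranasally for 6 days and challenged with scopolamine (n = 5). Tissue was homogenised in KCl buffer pH 8.0 with protease and phosphatase inhibitors, then spun at 10,000 g for 25 min at 4 °C. The 10% homogenate was mixed with ammonium chloride and Griess reagent, held 37 °C for 90 min, read at 540 nm. Sodium nitrite standards […]; nitrite in μM/mL; one-way ANOVA with Newman–Keuls.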

[1] = test system: spatial memory of scopolamine-treated AD mice; assay: Morris water-maze test in scopolamine-treated mice; conditions: for spatial memory (probe test, fifth day): after platform removal, vs scopolamine group; for number of entries in the arm: intranasal 0.5 mg/kg bw; for time to find the hidden acrylic platform: intranasal 0.5 mg/kg bw (EGCG-AA-TRANS 0.25 mg/kg bw each)
Method in brief: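 Mice (30 ± 5 g; n = 5/group) were dosed intranasally for 6 days with free or transferosome-loaded test compound at 0.5 mg/kg bw, or 0.25 mg/kg bw of each in the combination. On day 7, scopolamine 0.5 mg/kg bw was given 30 min before trials. Pool 160 cm wide, water 26 cm deep, 22 ± 1 °C; run over 5 days. Quadrant time, arm entries and platform latency recorded; one-way ANOVA with Newman–Keuls.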

[2] = Organ distribution and brain pharmacokinetic study; conditions: brain
[3] = Swiss albino, mouse, inhaled or intranasal, 0.5 mg/kg

Compound | NO levels (NO levels) | spatial memory (probe test, fifth day) [1] | number of entries in the arm [1] | time to find the hidden acrylic platform [1] | AUC(0-t) [2, 3] | Cmax [2, 3] | MRT last [2, 3] | Tmax [2, 3] | Cmax ([2]; mice) | MRT0–24 ([2]; mice) | Tmax ([2]; mice)
CN1[C@@H]2C[C@@H](OC(=O)[C@H](CO)c3ccccc3)C[C@H]1[C@@H]1O[C@@H]12 [scopolamine, Scopolamine] | significantly higher | significantly reduced their spatial memory | about 12 times | 84 s | – | – | – | – | – | – | –
O=C1O[C@H]([C@@H](O)CO)C(O)=C1O [AA, ascorbic acid] | significant decrease in NO levels | improved spatial memory | 15 times | 38 s | 1061 ± 0.654 ng·h/mL | 855.03 ± 0.654 ng/mL | 1.98 ± 0.121 h | 2.12 ± 0.871 h | – | – | –
Epigallocatechin-3-gallate [EGCG] | significant decrease in NO levels | improved spatial memory | 14 times | 42 s | – | – | – | – | 0.78607 ± 0.000784 ng/mL | 1.4 ± 0.985 h and 1.412 ± 0.985 h | 1.101 ± 2.871 h
